Read-outs that look alike come from different tables or passages of the source.

The values that follow come from publication PMC4445693 (Clinical Pharmacology : Advances and Applications, 2015).

For data set [1] the following is noted: human plasma; cited from earlier work.
The conditions of data set [2]: cited from earlier work.
The nature of data set [3]: Single-dose plasma and skin-tissue pharmacokinetics of daptomycin in rats. Format: in vivo, rat. The method, boiled down:
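Rats (10 weeks), scalp depilated, sevoflurane-anaesthetised; test compound 10 mg/mL in saline s.c. Blood and 10×15 mm scalp skin sampled 1, 3, 5, 8, 12 h (3/time point); skin homogenised in 9 vol 1% phosphate buffer pH 6.0, extracted 4°C 18 h. Acetonitrile precipitation, mefenamic acid internal standard; C8 HPLC, UV 214 nm. Cmax/Tmax observed; AUC, MRT by trapezoidal rule; mean ± SD.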

The conditions of data set [4]: cited from earlier work; for AUC24 h in plasma: rat.
Setting [5] is: male, Wistar, rat, plasma, sc, 50 mg/kg, SD.

The Tmax is the time at which the peak concentration occurs. What is called AUC(0-inf) is total exposure, with the tail of the curve extrapolated. What is called Cmax is the maximum level reached in the sampled fluid or tissue. Usually MRT stands for the average time that molecules of a dose stay in the body. As a reminder, the half-life is the time needed for the level to fall by half in the phase considered. By t½ is commonly meant the time needed for the level to fall by half in the phase considered. In the case of `CCCCCCCCCC(=O)N[C@@H](Cc1c[nH]c2ccccc12)C(=O)N[C@H](CC(N)=O)C(=O)N[C@@H](CC(=O)O)C(=O)N[C@@H]1C(=O)NCC(=O)N[C@@H](CCCN)C(=O)N[C@@H](CC(=O)O)C(=O)N[C@H](C)C(=O)N[C@@H](CC(=O)O)C(=O)NCC(=O)N[C@H](CO)C(=O)N[C@@H]([C@H](C)CC(=O)O)C(=O)N[C@@H](CC(=O)c2ccccc2N)C(=O)O[C@@H]1C` [daptomycin], the “Plasma protein binding in humans” value in data set [1] is reported as 92%. In addition, the “Protein binding in rat serum” value in data set [2] is on record as 89.3%. In addition, the Tmax skin tissue in data set [3] (male Wistar rats, single subcutaneous 50 mg/kg, skin tissue) stood at 3.0 h. In addition, in data set [3] (male, Wistar, rat, plasma, sc, 50 mg/kg), the time of peak concentration (Tmax) came to 3 h. In addition, in data set [3] (setting [5]), the AUC(0-inf) was 812 ± 31.9 µg·h/mL, the maximum concentration (Cmax) amounted to 176 ± 6.3 µg/mL, the MRT was 2.28 ± 0.33 h and the half-life is 1.58 ± 0.23 h. Also, the t½ in data set [4] (rat plasma, previous studies) was 1.6 to 2.9 h. Also, in data set [4] (intraperitoneal dose of 30 mg/kg/day), the “AUC24 h in plasma” value is 558 µg·h/mL. In data set [4] (subcutaneous dose of 40 mg/kg/day), the “AUC24 h in plasma” value was 605 µg·h/mL.
